# Assay results taken from ChEMBL document CHEMBL5058577, “EUbOPEN Chemogenomics Library 2 (Multiplex)” (2022).
# Test system: HEK-293T
# Assay: Multiplex assay against HEK293T
# Format: toxicity, cell-based
# Settings: human
# Method in brief: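 Per cents of healthy-nucleus cells form the tubulin, mitochondrial-mass and membrane-permeability phenotype values. Live cells were stained at seeding with Hoechst33342, BioTracker Green Microtubule Cytoskeleton Dye, MitoTracker Red and Annexin V Alexa Fluor 680. After compound addition they were imaged on a CQ1 microscope at 37°C and 5% CO2, and CellPathfinder machine-learning gating split them into Hoechst high-intensity objects or normal cells, normal cells into healthy, pyknosed or fragmented nuclei, and pyknosed cells into mitotic or apoptotic.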
# [1] = 12 h, 1 µM, compound concentration 1 uM, replicate 1
# [2] = 12 h, 1 µM, compound concentration 1 uM, replicate 2
# [3] = 12 h, 10 µM, compound concentration 10 uM, replicate 1
# [4] = 12 h, 10 µM, compound concentration 10 uM, replicate 2
# [5] = 24 h, 1 µM, compound concentration 1 uM, replicate 1
# [6] = 24 h, 1 µM, compound concentration 1 uM, replicate 2
# [7] = 24 h, 10 µM, compound concentration 10 uM, replicate 1
# [8] = 24 h, 10 µM, compound concentration 10 uM, replicate 2
# [9] = 48 h, 1 µM, compound concentration 1 uM, replicate 1
# [10] = 48 h, 1 µM, compound concentration 1 uM, replicate 2
# [11] = 48 h, 10 µM, compound concentration 10 uM, replicate 1
# [12] = 48 h, 10 µM, compound concentration 10 uM, replicate 2
compound,measurement,setting,value
C[C@H](N)COC(=O)[C@@H](CCCCN)NC(=O)Cc1c(-c2ccc3ccccc3c2)[nH]c2c1ccc1ccccc12,Population Apoptotic (%),[1],22%
same,Population Fragmented Nuclei (%),[1],6%
same,Population Healthy Nuclei (%),[1],82%
same,Population Hoechst High Intensity Objects (%),[1],8%
same,Population Membrane Permeable-Phenotype (%),[1],0%
same,Population Mitochondria Different-Phenotype (%),[1],37%
same,Population Mitotic Cells (%),[1],77%
same,Population Normal (%),[1],91%
same,Population Pyknosed Nuclei (%),[1],10%
same,Population Tubulin-Different-Phenotype (%),[1],27%
same,Total Cell Count,[1],458
same,Population Apoptotic (%),[2],51%
same,Population Fragmented Nuclei (%),[2],8%
same,Population Healthy Nuclei (%),[2],74%
same,Population Mitochondria Different-Phenotype (%),[2],65%
same,Population Mitotic Cells (%),[2],48%
same,Population Pyknosed Nuclei (%),[2],16%
same,Population Tubulin-Different-Phenotype (%),[2],30%
same,Total Cell Count,[2],291
same,Population Apoptotic (%),[3],41%
same,Population Fragmented Nuclei (%),[3],7%
same,Population Healthy Nuclei (%),[3],78%
same,Population Hoechst High Intensity Objects (%),[3],11%
same,Population Membrane Permeable-Phenotype (%),[3],0%
same,Population Mitochondria Different-Phenotype (%),[3],60%
same,Population Mitotic Cells (%),[3],58%
same,Population Normal (%),[3],88%
same,Population Pyknosed Nuclei (%),[3],14%
same,Population Tubulin-Different-Phenotype (%),[3],54%
same,Total Cell Count,[3],435
same,Population Apoptotic (%),[4],61%
same,Population Fragmented Nuclei (%),[4],5%
same,Population Hoechst High Intensity Objects (%),[4],7%
same,Population Mitochondria Different-Phenotype (%),[4],72%
same,Population Mitotic Cells (%),[4],38%
same,Population Normal (%),[4],93%
same,Population Pyknosed Nuclei (%),[4],16%
same,Population Tubulin-Different-Phenotype (%),[4],50%
same,Total Cell Count,[4],343
same,Population Apoptotic (%),[5],25%
same,Population Fragmented Nuclei (%),[5],9%
same,Population Healthy Nuclei (%),[5],77%
same,Population Hoechst High Intensity Objects (%),[5],4%
same,Population Membrane Permeable-Phenotype (%),[5],0%
same,Population Mitochondria Different-Phenotype (%),[5],24%
same,Population Mitotic Cells (%),[5],75%
same,Population Normal (%),[5],95%
same,Population Pyknosed Nuclei (%),[5],12%
same,Population Tubulin-Different-Phenotype (%),[5],19%
same,Total Cell Count,[5],638
same,Population Apoptotic (%),[6],54%
same,Population Fragmented Nuclei (%),[6],7%
same,Population Healthy Nuclei (%),[6],80%
same,Population Hoechst High Intensity Objects (%),[6],7%
same,Population Membrane Permeable-Phenotype (%),[6],1%
same,Population Mitochondria Different-Phenotype (%),[6],47%
same,Population Mitotic Cells (%),[6],45%
same,Population Normal (%),[6],92%
same,Population Tubulin-Different-Phenotype (%),[6],25%
same,Total Cell Count,[6],352
same,Population Apoptotic (%),[7],41%
same,Population Fragmented Nuclei (%),[7],6%
same,Population Healthy Nuclei (%),[7],78%
same,Population Hoechst High Intensity Objects (%),[7],6%
same,Population Membrane Permeable-Phenotype (%),[7],0%
same,Population Mitochondria Different-Phenotype (%),[7],57%
same,Population Mitotic Cells (%),[7],58%
same,Population Normal (%),[7],93%
same,Population Pyknosed Nuclei (%),[7],14%
same,Population Tubulin-Different-Phenotype (%),[7],45%
same,Total Cell Count,[7],539
same,Population Apoptotic (%),[8],48%
same,Population Fragmented Nuclei (%),[8],9%
same,Population Healthy Nuclei (%),[8],80%
same,Population Hoechst High Intensity Objects (%),[8],7%
same,Population Mitochondria Different-Phenotype (%),[8],54%
same,Population Mitotic Cells (%),[8],51%
same,Population Normal (%),[8],92%
same,Population Pyknosed Nuclei (%),[8],10%
same,Population Tubulin-Different-Phenotype (%),[8],42%
same,Total Cell Count,[8],439
same,Population Apoptotic (%),[9],15%
same,Population Fragmented Nuclei (%),[9],13%
same,Population Healthy Nuclei (%),[9],78%
same,Population Hoechst High Intensity Objects (%),[9],4%
same,Population Membrane Permeable-Phenotype (%),[9],2%
same,Population Mitochondria Different-Phenotype (%),[9],16%
same,Population Mitotic Cells (%),[9],84%
same,Population Normal (%),[9],95%
same,Population Pyknosed Nuclei (%),[9],7%
same,Population Tubulin-Different-Phenotype (%),[9],13%
same,Total Cell Count,[9],963
same,Population Apoptotic (%),[10],37%
same,Population Fragmented Nuclei (%),[10],11%
same,Population Healthy Nuclei (%),[10],79%
same,Population Membrane Permeable-Phenotype (%),[10],0%
same,Population Mitochondria Different-Phenotype (%),[10],29%
same,Population Mitotic Cells (%),[10],62%
same,Population Pyknosed Nuclei (%),[10],9%
same,Population Tubulin-Different-Phenotype (%),[10],17%
same,Total Cell Count,[10],540
same,Population Apoptotic (%),[11],27%
same,Population Fragmented Nuclei (%),[11],13%
same,Population Healthy Nuclei (%),[11],78%
same,Population Hoechst High Intensity Objects (%),[11],6%
same,Population Membrane Permeable-Phenotype (%),[11],0%
same,Population Mitochondria Different-Phenotype (%),[11],44%
same,Population Mitotic Cells (%),[11],72%
same,Population Normal (%),[11],93%
same,Population Pyknosed Nuclei (%),[11],7%
same,Population Tubulin-Different-Phenotype (%),[11],33%
same,Total Cell Count,[11],781
same,Population Apoptotic (%),[12],32%
same,Population Fragmented Nuclei (%),[12],14%
same,Population Healthy Nuclei (%),[12],79%
same,Population Hoechst High Intensity Objects (%),[12],4%
same,Population Mitochondria Different-Phenotype (%),[12],43%
same,Population Mitotic Cells (%),[12],67%
same,Population Normal (%),[12],95%
same,Population Pyknosed Nuclei (%),[12],6%
same,Population Tubulin-Different-Phenotype (%),[12],35%
same,Total Cell Count,[12],681
